Consider 8 molecules from ChEMBL document CHEMBL4480360, “Design and characterization of a heterocyclic electrophilic fragment library for the discovery of cysteine-targeted covalent inhibitors” (Medchemcomm, 2019).

Molecules are shown by their SMILES.

What all share (assay type): physicochemical
Data set [1] is described as follows: Glutathione reactivity assessed as thiol reactivity rate constant at 250 uM up to 72 hrs by HPLC-MS or NMR analysis. Further details: unit not given beside the values. The procedure, abridged:
(§1)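 Fragment 250 µM mixed with 5 mM glutathione in PBS pH 7.4 containing 5% acetonitrile, with 100 µM indoprofen as internal standard. For fragments not detectable at 250 µM, levels were reversed (5 mM fragment, 250 µM GSH). Internal-standard-corrected AUCs were fitted by OLS linear regression. k_GSH = k_eff − k_deg, and t1/2 = ln2/k_GSH.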

Data set [2] in a line: Glutathione reactivity assessed as half life at 250 uM up to 72 hrs by HPLC-MS or NMR analysis. To be noted: gsh. The method, boiled down:
as §1

The nature of data set [3]: Stability of the compound assessed as half life for degradation.

Turning to `Brc1cncs1`, the K in data set [1] came to 0.011. Further, the t1/2 in data set [2] turned out to be 63 h. For the same molecule, in data set [3], the half-life is above 60 min.
The corresponding values for `N#Cc1ccncc1` [ISONICOTINONITRILE] are 0.8837, 0.8 h and above 60 min.
For the molecule `Ic1ncco1`, the K in data set [1] was found to be 6.0573. Besides, in data set [3], the half-life was above 60 min.
As for `Ic1ncc[nH]1`, in data set [1], the K is listed as 0.116. The t1/2 in data set [2] stood at 6 h. Also, in data set [3], the half-life was above 60 min.
The corresponding values for `Ic1nccs1` are 0.7872, 0.9 h and above 60 min.
The corresponding values for `C#CCn1ccnc1` are 0.0144, 48 h and above 60 min.
Take `N#Cc1cnccn1`: the K in data set [1] is recorded as 0.0314. Moreover, the t1/2 in data set [2] is 22.5 h. Moreover, the half-life in data set [3] is above 60 min.
On the same counts, the results for `N#Cc1cccnc1` are 0.0176, 41 h and above 60 min.

For orientation: half-life means the time needed for the level to fall by half in the phase considered.
